Laboratory results taken from ChEMBL document CHEMBL1122512, “Investigations on the chemistry of berbanes. 10. Synthesis of raunescinone analogues with hypotensive and antihypertensive activity” (1984).

How the values were obtained:
Mus musculus [1] = species: Mus musculus; experiment: Compound was evaluated for its lack of depresant effect on the CNS as measured by the forced coordinated motor activity on 10 mice; assay type: functional
Mus musculus [2] = experiment: Lack of depressant effect on the CNS as measured by the forced coordinated motor activity on mice was expressed as time elapsed from dosing required to obtain maximum hypotensive or antihypertensive effect; assay type: functional, Central nervous system
Rattus norvegicus [3] = experiment: Change in heart rate after 3 hours of dosing was measured in conscious normotensive male rats at a dose of 5 mg/kg administered intraperitoneally in 5 rats; assay type: functional; conditions: route intraperitoneal
How it was run: (§1)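 Heart rate was recorded electronically through the blood-pressure recorder during tail-cuff measurement in conscious normotensive male rats (250–300 g), restrained in Plexiglass tubes at 37 °C. Dosing was intraperitoneal, and change from the pre-dose rate was followed to 48 h.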

Rattus norvegicus [4] = experiment: Change in heart rate after 48 hours of dosing was measured in conscious normotensive male rats at a dose of 5 mg/kg administered intraperitoneally in 5 rats; assay type: functional; conditions: route intraperitoneal; how it was run: as §1
Rattus norvegicus [5] = experiment: Change in heart rate after 6 hours of dosing was measured in conscious normotensive male rats at a dose of 5 mg/kg administered intraperitoneally in 5 rats; assay type: functional; conditions: route intraperitoneal; how it was run: as §1
Rattus norvegicus [6] = experiment: Systolic blood pressure was measured prior to dosing in conscious normotensive male rats at a dose of 5 mg/kg administered intraperitoneally in 5 rats; assay type: functional; conditions: route intraperitoneal
How it was run: (§2)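 Conscious normotensive male rats (250–300 g) were restrained in Plexiglass tubes kept at 37 °C. Systolic pressure was read indirectly at the tail root using a tail cuff and a sphygmomanometer with a crystal-microphone pulse pick-up. Dosing was intraperitoneal, and change from the pre-dose value was followed to 48 h.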

Rattus norvegicus [7] = experiment: Change in blood pressure after 12 hours of dosing was measured in conscious normotensive male rats at a dose of 5 mg/kg administered intraperitoneally in 5 rats; assay type: functional; conditions: route intraperitoneal; how it was run: as §2
Rattus norvegicus [8] = experiment: Change in blood pressure after 18 hours of dosing was measured in conscious normotensive male rats at a dose of 5 mg/kg administered intraperitoneally in 5 rats; assay type: functional; conditions: route intraperitoneal; how it was run: as §2
Rattus norvegicus [9] = experiment: Change in blood pressure after 24 hours of dosing was measured in conscious normotensive male rats at a dose of 5 mg/kg administered intraperitoneally in 5 rats; assay type: functional; conditions: route intraperitoneal; how it was run: as §2
Rattus norvegicus [10] = experiment: Change in blood pressure after 3 hours of dosing was measured in conscious normotensive male rats at a dose of 5 mg/kg administered intraperitoneally in 5 rats; assay type: functional; conditions: route intraperitoneal; how it was run: as §2
Rattus norvegicus [11] = experiment: Change in blood pressure after 48 hours of dosing was measured in conscious normotensive male rats at a dose of 5 mg/kg administered intraperitoneally in 5 rats; assay type: functional; conditions: route intraperitoneal; how it was run: as §2
Rattus norvegicus [12] = experiment: Change in blood pressure after 6 hours of dosing was measured in conscious normotensive male rats at a dose of 5 mg/kg administered intraperitoneally in 5 rats; assay type: functional; conditions: route intraperitoneal; how it was run: as §2
Rattus norvegicus [13] = experiment: Change in heart rate after 12 hours of dosing was measured in conscious normotensive male rats at a dose of 5 mg/kg administered intraperitoneally in 5 rats; assay type: functional; conditions: route intraperitoneal; how it was run: as §1
Rattus norvegicus [14] = experiment: Change in heart rate after 18 hours of dosing was measured in conscious normotensive male rats at a dose of 5 mg/kg administered intraperitoneally in 5 rats; assay type: functional; conditions: route intraperitoneal; how it was run: as §1
Rattus norvegicus [15] = experiment: Change in heart rate after 24 hours of dosing was measured in conscious normotensive male rats at a dose of 5 mg/kg administered intraperitoneally in 5 rats; assay type: functional; conditions: route intraperitoneal; how it was run: as §1
Rattus norvegicus [16] = experiment: Heart rate was measured prior to dosing in conscious normotensive male rats at a dose of 5 mg/kg administered intraperitoneally in 5 rats; assay type: functional; conditions: route intraperitoneal; how it was run: as §1
[17] = Ratio of performance time under the effect and corresponding control performance time; assay type: functional
How it was run: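 Female mice (20–25 g), in groups of 10, were trained on a 3 cm rod at 15 rpm and tested 6 h after intraperitoneal dosing. The activity ratio is the group performance time under drug divided by the control group performance time.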

For COC(=O)[C@H]1[C@H]2C[C@@H]3c4[nH]c5cc(OC)ccc5c4CCN3C[C@H]2C[C@@H](OC(=O)c2cc(OC)c(OC)c(OC)c2)[C@@H]1OC [RESERPINE], the Group performance time (Mus musculus [1]) was 9 s, the Time (Mus musculus [2]) was 6 h and the “Change in heart rate” value (Rattus norvegicus [3]) was -34. For the same compound, the “Change in heart rate” value (Rattus norvegicus [4]) was -10, the “Change in heart rate” value (Rattus norvegicus [5]) was -44 and the BP (Rattus norvegicus [6]) was 117 mmHg. The “Change in BP” value (Rattus norvegicus [7]) was -16, the “Change in BP” value (Rattus norvegicus [8]) was -10 and the “Change in BP” value (Rattus norvegicus [9]) was -12. For the same compound, the “Change in BP” value (Rattus norvegicus [10]) was -18, the “Change in BP” value (Rattus norvegicus [11]) was -7 and the “Change in BP” value (Rattus norvegicus [12]) was -23. For the same compound, the “Change in heart rate” value (Rattus norvegicus [13]) was -40, the “Change in heart rate” value (Rattus norvegicus [14]) was -40 and the “Change in heart rate” value (Rattus norvegicus [15]) was -32. The Heart rate (Rattus norvegicus [16]) was 364 beats min-1 and the Activity ratio [17] was under 0.08.
